PDI turbidity = blocks human protein disulfide isomerase activity; PDI insulin aggregation turbidity, A650, 90 min; inhibition, % at 10 µM; 350,000 compounds, 0.052% hits; P07237;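 active = mean inhibition across replicates of 30% or more, whatever share of single replicates reach that level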
ERp5 inh = inhibitors of human ERp5 | Q15084 | ERp5 insulin aggregation, absorbance 650 nm, 90 min | 350,000 compounds, 0.05% hits | inhibition, % at 9.99 µM;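 active = mean replicate inhibition above about 25%, with every replicate also reaching it, limit read from the data, passing the limit was not always enough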
ERAP1 inh = blocks human ERAP1 aminopeptidase activity. Q9NZ08. recombinant ERAP1, Leu-AMC fluorescence, 60 min. inhibition, % at 10.7 µM. 340,000 compounds, 0.15% hits. AID 652197;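 active = mean replicate inhibition of at least 30%, or all replicates individually reaching that 30% level; inactive = mean below 30% and not every replicate reaching it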;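 note: 0% = neutral control wells and 100% = L-leucinethiol positive control wells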
S100A4 MyoIIA = blocks human S100A4 binding to myosin IIA peptide; P26447; S100A4/TAMRA-MyoIIA peptide fluorescence polarization; inhibition, % at 10.7 µM; 360,000 compounds, 0.14% hits;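 active = mean inhibition of at least 70% across replicates, with every replicate also reaching that level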
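Material: S100A4 monomer protein / Buffer or medium: 50 mM HEPES pH 7.2, 10 mM CaCl2, 100 mM KCl / Times: 5 min incubation before reading / Benchmarks: neutral control DMSO, positive control TFP / Reagent: labelled myosin peptide probe, 5 nM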
FGF22 binding = FGF22 (human) thermal shift binding; Q9HCT0; recombinant FGF22 thermal shift, SYPRO orange fluorescence; percent of sucrose octasulfate shift, DMSO zero; activity (Tm shift, normalised), % at 9.99 µM; 340,000 compounds, 1.5% hits; AID 651658;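 active = mean Tm shift, scaled 0 neutral to 100 positive control, at about 1.3% or above, every replicate too, limit read from the data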
Numbers without * were called inactive; x = no result shown; + = active, no number. Shown is part of a subset that was picked to be rich in hits.

SMILES	PDI turbidity	ERp5 inh	ERAP1 inh	S100A4 MyoIIA	FGF22 binding
COc1cc(-c2nc(CN3CCN(c4ncccn4)CC3)c(C)o2)ccc1F	-5.2	-2.4	0.1	-3.3	43.3*
O=C(N/N=C/c1ccc(O)cc1)c1[nH]c2ccc(Br)cc2c1-c1ccccc1	-0.7	1.7	-1.2	-1.4	0.2
O=C(CSc1cccc[n+]1[O-])CSc1cccc[n+]1[O-]	-0.2	0.2	-0.3	1.5	43.1*
Cc1ccc(Cl)cc1NC(=O)Nc1cccs1	-4.8	-3.8	-2.1	1.0	43.0*
COc1ccc(Cl)cc1NC(=O)CN(C)CC(=O)Nc1ccccc1C(F)(F)F	-8.7	2.4	0.0	9.3	-0.2
Cc1cccc(N(C(=O)Cn2nnc3ccccc32)C(C(=O)NCc2ccco2)c2ccncc2)c1C (configuration not stated)	7.2	x	x	x	x
COc1cc(/C=C2\C(=N)N3N=C(S(C)(=O)=O)SC3=NC2=O)cc(OC)c1OCCOc1cccc(C)c1	-0.4	-5.9	7.9	-1.3	2.0*
C[C@@H]1CN([C@@H](C)CO)C(=O)c2cc(NS(=O)(=O)c3ccc(F)cc3)ccc2O[C@@H](C)CCCCO[C@@H]1CN(C)C(=O)Nc1ccc2c(c1)OCO2	x	5.7	2.9	2.1	-0.1
NNC(=O)CN1C(c2ccccc2)=Nc2ccc(Br)cc2C1c1ccccc1 (configuration not stated)	0.1	-2.4	0.2	2.7	43.1*
Nc1ccc(-c2nc3cc([N+](=O)[O-])ccc3o2)cc1	-1.5	1.2	3.3	1.7	-0.1
CCOC(=O)c1c(/N=C/C2=C(O)CC(C)(C)CC2=O)sc(C(C)=O)c1C	-2.6	-1.6	3.1	-3.1	43.1*
N#CC(C(O)c1ccccc1)N1CCOCC1 (configuration not stated)	2.2	-6.0	-2.9	-2.7	0.0
O=C(C[C@@H]1C[C@H]2c3cc(NC(=O)C4CCC4)ccc3O[C@H]2[C@@H](CO)O1)NCC(F)(F)F	x	77.2*	-0.7	5.3	0.4
O=C1CCCc2c1cc(C(=O)O)c(=O)n2-c1ccccc1	2.2	-5.5	3.4	0.2	43.2*
c1ccc(-c2ccccc2OCc2nnc3n2CCC3)cc1	4.9	1.7	-2.1	-0.8	42.9*
OC1(C#CCCN2CCCCC2)c2ccccc2-c2ccccc21	5.6	-3.0	-0.8	-5.8	44.0*
CCOc1ccccc1NC(=O)CCS(=O)(=O)c1ccc(OC)cc1	18.5	-2.8	2.8	-4.9	43.9*
NNC(=O)CN1C(c2ccc(Cl)cc2)=Nc2ccc(Br)cc2C1c1ccccc1 (configuration not stated)	2.2	x	x	x	x
COc1ccc(Nc2nc3ccccc3s2)cc1	-5.2	-1.1	0.7	-1.5	2.6*
CCC12CN3CCN(CC(C3)/C1=N\NC(=O)c1ccc(Cl)cc1)C2	5.5	-1.5	3.3	46.0	42.7
Cc1cc(=O)oc2c(CN3CCCC3)c(O)ccc12	-12.6	0.2	40.7*	-5.5	-0.3
COc1ccc2c(c1)CCC/C2=N/OC(=O)c1ccccc1OC	-3.1	0.8	-1.4	2.3	44.0*
O=C1NC(c2ccc(-c3ccccc3[N+](=O)[O-])o2)C(C(=O)c2ccccc2)C(O)(C(F)(F)F)N1 (configuration not stated)	-10.1	-3.2	-1.2	-1.4	43.1*
Cn1ccsc1=NC(=O)c1ccc(=O)[nH]c1	14.3	2.3	33.6*	11.5	0.1
C[C@@H]1CCCCO[C@@H](CN(C)C(=O)c2ccccc2)[C@@H](C)CN([C@H](C)CO)C(=O)c2cc(NC(=O)NC3CCCCC3)ccc2O1	x	2.2	-3.2	-5.2	0.1
SMILES	PDI turbidity	ERp5 inh	ERAP1 inh	S100A4 MyoIIA	FGF22 binding
COC(=O)c1c(C)[nH]c(C(=O)CC#N)c1C	-0.1	-1.1	0.1	-20.3	43.3*
CNc1ccc(OC(F)F)cc1C(=O)c1ccccc1	8.2	x	x	x	x
CN1CCN(C(=O)C[C@@H]2C[C@@H]3c4cc(NC(=O)C5CCOCC5)ccc4O[C@@H]3[C@H](CO)O2)CC1	x	36.9*	-0.9	1.5	0.1
COc1cccc(NC(=O)COc2coc(CN3CCN(c4ccccc4)CC3)cc2=O)c1	-10.1	-3.0	2.8	-0.9	0.1
Cc1ccc(NS(=O)(=O)c2cccc(C(=O)NCC(c3cccs3)N(C)C)c2)cc1 (configuration not stated)	-3.0	4.8	3.5	1.9	42.9*
COc1cc(NC(=O)c2cccc(C)c2)ccc1NC(=O)c1cc2ccccc2o1	14.8	2.2	6.1	-2.4	-0.1
CCN1CCN(Cc2c(O)c(Cl)cc3c(C)cc(=O)oc23)CC1	-2.1	x	x	x	x
Cn1cc(CCNC(=O)CC2C(=O)NCCN2Cc2cccc(Oc3ccccc3)c2)cn1 (configuration not stated)	0.5	-0.1	-4.2	-3.6	44.0*
COc1cccc(CNC(=O)C2(C)CCCN2C(=O)C(C)C)c1 (configuration not stated)	-0.7	8.4	5.2	2.2	-0.2
Cc1nnsc1SCCNC(=O)Nc1ccc(Cl)cc1	-4.2	-0.7	-2.0	4.4	43.6*
CC1=Nc2ccc(Br)cc2C(c2ccccc2)N1CC(=O)NN (configuration not stated)	-3.6	0.5	2.6	3.0	43.2*
NC(=S)c1ncc(C(F)(F)F)cc1Cl	0.9	-1.0	x	-5.0	-0.4
COCc1cccc(-c2csc(C(NC(C)=O)c3ccccc3)n2)c1 (configuration not stated)	2.9	1.4	0.4	-4.4	-0.1
COc1ccc2c(c1)cc1n2CCN2CCCN=C12	-1.0	-2.0	-1.9	-4.3	-0.4
CC1CCCC(C)N1/N=C/c1ccccc1C(=O)O (configuration not stated)	-0.9	-1.7	-1.3	0.4	0.0
Cc1ccccc1C(=O)NNC1=NCCC1	-3.4	x	x	x	x
CC1CC(C)CN(C(=O)COC(=O)Cc2ccc(Br)cc2)C1 (configuration not stated)	-4.3	-4.4	-0.8	-3.5	0.0
O=C(O)[C@H]1CCCN1C(=O)c1ccccc1N1C(=O)[C@@H]2Cc3c([nH]c4ccccc34)C(c3cccc(Cl)c3)N2C1=O (some centres not stated)	x	1.9	7.7	2.2	0.3
O=C(CCNc1ccccc1)c1cccc([N+](=O)[O-])c1	0.7	x	x	x	x
O=C(NCc1ccccc1)c1cc(C2CCCN(C(=O)CCCc3ccccc3)C2)on1 (configuration not stated)	9.4	4.6	0.8	-4.4	0.2
COc1ccccc1NC(=O)Cc1ccc(-c2ccccc2)cc1	1.0	-0.2	-6.1	-11.1	-0.2
CCCCn1c(SCC(=O)Nc2ccc(C)c(S(=O)(=O)N3CCOCC3)c2)nnc1C(CC)N(C)C (configuration not stated)	32.0*	-0.2	0.1	-1.8	-0.4
CC(c1ccccc1)N1C(=O)NC(NC(=O)c2cccnc2)(C(F)(F)F)C1=O (configuration not stated)	-6.0	x	x	x	x
O=C(CSc1nc(-c2ccccc2)c(-c2ccccc2)o1)N1CCOCC1	6.5	x	x	x	x
O=C(CNC(=O)c1cccs1)NCC(=O)OCc1c(F)cccc1Cl	5.8	3.3	8.4	3.4	0.0
